From ChEMBL document CHEMBL3994633, “Exploration of phenylpropanoic acids as agonists of the free fatty acid receptor 4 (FFA4): Identification of an orally efficacious FFA4 agonist” (Bioorg Med Chem Lett, 2017)

Assays:
[1] = target: T1, Free fatty acid receptor 4 (Homo sapiens, UniProt Q5NUL3); assay: Agonist activity at human FFA4 receptor expressed in human U2OS cells co-expressing Galpha16 assessed as calcium mobilization by Fluo-4 dye based FLIPR assay; assay type: functional, cell-based
T1 sequence (Q5NUL3 whole entry): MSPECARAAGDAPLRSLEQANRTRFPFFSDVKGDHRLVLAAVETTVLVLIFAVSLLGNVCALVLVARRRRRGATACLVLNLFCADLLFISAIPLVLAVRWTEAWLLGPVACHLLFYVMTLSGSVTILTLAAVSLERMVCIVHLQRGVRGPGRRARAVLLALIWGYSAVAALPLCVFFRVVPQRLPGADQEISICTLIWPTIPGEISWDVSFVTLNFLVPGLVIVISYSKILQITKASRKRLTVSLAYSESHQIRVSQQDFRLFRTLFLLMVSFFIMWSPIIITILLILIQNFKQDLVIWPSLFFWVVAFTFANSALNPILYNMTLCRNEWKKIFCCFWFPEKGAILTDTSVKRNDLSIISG
Method in brief: (§1)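 U2OS cells transiently expressing human FFA1 or FFA4. Agonism measured from a ten-point dose-response curve with FLIPR readout, giving EC50 (nM) and efficacy (% max response). Values are means of three experiments.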

[2] = target: T2, Free fatty acid receptor 1 (Homo sapiens, UniProt O14842); assay: Agonist activity at human FFA1 receptor expressed in human U2OS cells co-expressing Galpha16 assessed as calcium mobilization by Fluo-4 dye based FLIPR assay; assay type: functional, cell-based; method in brief: as §1
[3] = target: T3, Free fatty acid receptor 4 (Homo sapiens) (UniProt Q5NUL3); assay: Agonist activity at human FFA4 receptor expressed in human U2OS cells co-expressing Galpha16 assessed as calcium mobilization by Fluo-4 dye based FLIPR assay relative to GSK137647A; assay type: functional, cell-based; method in brief: as §1
T3 sequence (whole entry): T1 sequence (Q5NUL3 whole entry)

[4] = target: T2, Free fatty acid receptor 1; assay: Agonist activity at human FFA1 receptor expressed in human U2OS cells co-expressing Galpha16 assessed as calcium mobilization by Fluo-4 dye based FLIPR assay relative to GSK137647A; assay type: functional, cell-based; method in brief: as §1
Homo sapiens [5] = species: Homo sapiens; assay: Selectivity ratio of EC50 for human FFA1 receptor expressed in human U2OS cells co-expressing Galpha16 to EC50 for human FFA4 receptor expressed in human U2OS cells co-expressing Galpha16; assay type: cell-based
Homo sapiens [6] = species: Homo sapiens; assay: Selectivity ratio of EC50 for human FFA4 receptor expressed in human U2OS cells co-expressing Galpha16 to EC50 for human FFA1 receptor expressed in human U2OS cells co-expressing Galpha16; assay type: cell-based
[7] = Clearance in C57BL/6J mouse at 3 mg/kg, iv; assay type: ADME, organism-based; conditions: in vivo
Method in brief: (§2)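 C57BL/6J mice (n = 2) dosed intravenously at 3 or 4.2 mg/kg. Clearance (mL/min/kg) and AUC (hr*ng/mL) derived from plasma concentrations.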

[8] = AUC in C57BL/6J mouse at 3 mg/kg, iv; assay type: ADME, organism-based; conditions: in vivo; method in brief: as §2
[9] = Cmax in C57BL/6J mouse at 10 mg/kg, po; assay type: ADME, organism-based; set-up: dose 10 mg/kg, route oral; conditions: in vivo
Method in brief: (§3)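 C57BL/6J mice (n = 2), single oral dose of 10 mg/kg given as a suspension in 0.5% HMPC: 0.1% Tween. Plasma Cmax and AUC (hr*ng/mL) measured; %F calculated against the IV leg.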

[10] = AUC in C57BL/6J mouse at 10 mg/kg, po; assay type: ADME, organism-based; conditions: in vivo; method in brief: as §3
[11] = Oral bioavailability in C57BL/6J mouse at 10 mg/kg; assay type: ADME, organism-based; conditions: in vivo; method in brief: as §3
[12] = Tmax in C57BL/6J mouse at 10 mg/kg, po; assay type: ADME, organism-based; conditions: in vivo
[13] = Volume of distribution at steady state in C57BL/6J mouse at 3 mg/kg, iv or 10 mg/kg, po; assay type: ADME, organism-based; conditions: in vivo, read-out: Vdss
[14] = Protein binding in human plasma; assay type: ADME, cell-free; conditions: read-out: PPB

T2 sequence (O14842 whole entry): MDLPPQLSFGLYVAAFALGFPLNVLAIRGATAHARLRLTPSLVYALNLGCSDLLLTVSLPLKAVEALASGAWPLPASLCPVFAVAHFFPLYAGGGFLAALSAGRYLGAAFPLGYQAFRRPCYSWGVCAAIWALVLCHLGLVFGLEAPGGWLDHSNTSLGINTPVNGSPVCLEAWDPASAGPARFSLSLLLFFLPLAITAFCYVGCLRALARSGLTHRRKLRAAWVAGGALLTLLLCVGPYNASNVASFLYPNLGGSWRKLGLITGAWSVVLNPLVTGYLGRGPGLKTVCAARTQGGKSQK

Structure (SMILES)	EC50 [1]	EC50 ([2]; read-out: EC50)	%max [3]	%max [4]	further results
O=C(O)CCc1ccc(OCc2ccccc2SC(F)(F)F)c(CO)c1	5910 nM	> 30 µM	53%	–	–
O=C(O)CCc1ccc(OCc2ccccc2SC(F)(F)F)cc1	681 nM	1.42 µM	105%	74 to 77%	Ratio EC50 (Homo sapiens [5]): 2
O=C(O)CCc1ccc(OCc2cccc(Oc3ccccc3)c2)cc1	968 nM	–	85%	106%	Ratio EC50 (Homo sapiens [6]): 17
Cc1c(CCC(=O)O)ccc(OCc2ccccc2SC(F)(F)F)c1C	304 nM	> 30 µM	77%	–	–
Cc1cc(CCC(=O)O)ccc1OCc1cccc(Oc2ccccc2)c1	556 nM	3.84 µM	95%	90%	–
COc1cc(CCC(=O)O)ccc1OCc1ccccc1SC(F)(F)F	1990 nM	> 30 µM	110%	–	–
Cc1cccc(COc2ccc(CCC(=O)O)cc2C)c1	275 nM	> 30 µM	100%	–	clearance [7]: 12 mL/min/kg; AUC [8]: 4100 ng·h/mL; Cmax [9]: 3080 ng/mL; AUC [10]: 5350 ng·h/mL; bioavailability [11]: 39%; Tmax [12]: 15 to 30 min; Vd [13]: < 2 L/kg; fraction unbound [14]: < 0.01
O=C(O)CCc1ccc(OCc2ccccc2SC(F)(F)F)c(Cl)c1	108 nM	> 10 µM	80%	–	EC50 ([2]; read-out: pEC50 (converted)): > 31.6 µM
Cc1cc(CCC(=O)O)ccc1OCc1ccccc1Br	236 nM	> 30 µM	116%	–	–
CC(CC(=O)O)c1ccc(OCc2ccccc2SC(F)(F)F)cc1 (centres undefined)	11400 nM	13.1 µM	–	109%	–
Cc1cc(CCC(=O)O)ccc1OCc1ccccc1	750 nM	> 30 µM	83%	–	–
Cc1ccc(Cl)c(COc2ccc(CCC(=O)O)cc2C)c1	188 nM	18.1 µM	115%	243%	clearance [7]: 18 mL/min/kg; AUC [8]: 2860 ng·h/mL; Cmax [9]: 3030 ng/mL; AUC [10]: 4400 ng·h/mL; bioavailability [11]: 46%; Tmax [12]: 15 to 30 min; Vd [13]: < 2 L/kg; fraction unbound [14]: < 0.01
Cc1cc(CCC(=O)O)ccc1OCc1ccccc1C(F)(F)F	531 nM	8.6 µM	103%	95%	–
Cc1cc(CCC(=O)O)cc(C)c1OCc1ccccc1SC(F)(F)F	660 nM	21.8 µM	102%	115%	–
Cc1cc(CCC(=O)O)ccc1OCc1ccccc1Cl	972 nM	11.6 µM	130%	80%	–
Cc1cc(CCC(=O)O)ccc1OCc1ccccc1OC(C)C	271 nM	> 30 µM	118%	–	–
Cc1cc(CCC(=O)O)ccc1OCc1ccccc1SC(F)(F)F	201 nM	8.51 µM	108%	81%	–
Cc1cc(OCc2ccccc2SC(F)(F)F)ccc1CCC(=O)O	722 nM	1.54 µM	90%	108%	–
Cc1cc(C)cc(COc2ccc(CCC(=O)O)cc2C)c1	60 nM	3.78 µM	66%	97%	clearance [7]: 35 mL/min/kg; AUC [8]: 1420 ng·h/mL; Cmax [9]: 2630 ng/mL; AUC [10]: 2600 ng·h/mL; bioavailability [11]: 55%; Tmax [12]: 15 to 30 min; Vd [13]: < 2 L/kg; fraction unbound [14]: < 0.01
Cc1ccc(Br)c(COc2ccc(CCC(=O)O)cc2C)c1	53 nM	> 30 µM	118%	–	–
O=C(O)CCc1ccc(OCc2ccccc2SC(F)(F)F)c2ccccc12	2290 nM	> 30 µM	105%	–	–
CC(C)Cc1cc(CCC(=O)O)ccc1OCc1ccccc1SC(F)(F)F	9660 nM	> 30 µM	161%	–	–
Cc1cc(CCC(=O)O)ccc1OCc1cccc(Cl)c1	362 nM	10.3 µM	104%	60%	–
O=C(O)CC(O)c1ccc(OCc2ccccc2SC(F)(F)F)cc1 (centres undefined)	> 30000 nM	–	–	–	–
Cc1ccc(OC(C)C)c(COc2ccc(CCC(=O)O)cc2C)c1	172 nM	19.6 µM	106%	154%	–
Cc1cc(CCC(=O)O)ccc1OCc1cc(C(F)(F)F)ccc1O	10000 nM	–	78%	–	–
Cc1cc(COc2ccc(CCC(=O)O)cc2C)cc(Oc2ccccc2)c1	40 nM	1.63 µM	97%	85%	–
O=C(O)COc1ccc(OCc2ccccc2SC(F)(F)F)cc1	9980 nM	> 30 µM	85%	–	–
Cc1cc(CCC(=O)O)ccc1OCc1cccc(C(F)(F)F)c1	898 nM	> 30 µM	117%	–	–
Cc1cc(COc2ccc(CCC(=O)O)cc2C)cc(OC(C)C)c1	60 nM	> 30 µM	112%	–	clearance [7]: 43 mL/min/kg; AUC [8]: 1170 ng·h/mL; Cmax [9]: 687 ng/mL; AUC [10]: 767 ng·h/mL; bioavailability [11]: 20%; Tmax [12]: 15 to 30 min; Vd [13]: < 2 L/kg; fraction unbound [14]: < 0.01
